IC50 data for two molecules are collected here from ChEMBL document CHEMBL1143402 (PLoS Med, 2006).

One may read the IC50 as the concentration that gives 50% inhibition.

Test [1] relates to Mycobacterium tuberculosis. The test is described as follows: Inhibition of fatty acid synthesis in Mycobacterium bovis BCG after 60 mins. Format: functional, organism-based. The following applies: variant bovis BCG, 1 h. The procedure, abridged:
(§1)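 M. bovis BCG culture incubated with compound or DMSO plus 2-^14C acetate at 37 °C for 60 min. Cells saponified with KOH/methanol, acid-extracted into hexane, methyl-esterified. Fatty and mycolic acid subclasses separated by two-solvent TLC (n = 3) and quantified by phosphorimaging as % of control.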

The subject of test [2] is Mycobacterium tuberculosis. In words: Inhibition of alpha-mycolic acid synthesis in Mycobacterium bovis BCG after 60 mins. The following applies: variant bovis BCG, 1 h. Format: functional, organism-based. The procedure, abridged: as §1

Take `C[C@]1(COc2ccc(N3CCC(Oc4ccc(OC(F)(F)F)cc4)CC3)cc2)Cn2cc([N+](=O)[O-])nc2O1`: the IC50 in test [1] and in test [2] was greater than 0.25 µg/mL in each case.

In test [1], `NNC(=O)c1ccncc1` [ISONIAZID] registered an IC50 greater than 4 µg/mL.
